Experimental data from ChEMBL document CHEMBL1123394, “Systematic synthesis and biological evaluation of alpha- and beta-D-xylofuranosyl nucleosides of the five naturally occurring bases in nucleic acids and related analogues” (J Med Chem, 1986).
≈ marks a conversion by molar mass, not a printed value.

What was measured:
[1] = Concentration required for microscopically detectable alteration of the normal cell morphology in PRK cells.; assay type: functional; conditions: Oryctolagus cuniculus
How it was run: (§1)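 Host-cell morphology inspected microscopically for detectable alteration, with compounds in growth medium at up to 200 or 400 μg/mL.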

[2] = Antiviral activity was measured against vaccinia virus in rabbit kidney cells.; assay type: functional; conditions: Oryctolagus cuniculus
How it was run: (§2)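 Inhibition of virus-induced cytopathogenicity in cell culture. Compounds were dissolved in growth medium at 100, 10 or 1 μg/mL or less.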

Vero [3] = test: Concentration required for microscopically detectable alteration of the normal cell morphology in Vero B cells.; assay type: functional; conditions: Chlorocebus sabaeus; how it was run: as §1
Vero [4] = test: Antiviral activity was measured against forest virus in african green monkey kidney (Vero B) cells.; assay type: functional; conditions: Chlorocebus sabaeus
How it was run: (§3)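 Inhibition of virus-induced cytopathogenicity scored in cell culture monolayers. Test compounds dissolved in growth medium at 100, 10, or 1 μg/mL or less.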

HeLa [5] = test: Concentration required for microscopically detectable alteration of the normal cell morphology in HeLa cells.; assay type: functional; conditions: Homo sapiens; how it was run: as §1
Vero [6] = test: Antiviral activity was measured against Parainfluenza virus-3 in african green monkey kidney (Vero B) cells.; assay type: functional; conditions: Chlorocebus sabaeus; how it was run: as §3
WI-38 [7] = test: Antiviral activity was measured against Rhino virus-9 in human diploid (WI-38) cells.; assay type: functional; how it was run: as §3
[8] = Antiviral activity was measured against Herpes simplex virus (HSV-2 G) in rabbit kidney cells.; assay type: functional; conditions: Oryctolagus cuniculus; how it was run: as §3
HeLa [9] = test: Antiviral activity was measured against Coxsackie virus B4 in HeLa cells.; assay type: functional; conditions: Homo sapiens; how it was run: as §2
WI-38 [10] = test: Concentration required for microscopically detectable alteration of the normal cell morphology in Wi-38 cells.; assay type: functional; conditions: Homo sapiens; how it was run: as §1
Vero [11] = test: Antiviral activity was measured against Coxsackie virus B4 in african green monkey kidney (Vero B) cells.; assay type: functional; conditions: Chlorocebus sabaeus; how it was run: as §3
Vero [12] = test: Antiviral activity was measured against Reo virus-1 in african green monkey kidney (Vero B) cells.; assay type: functional; conditions: Chlorocebus sabaeus; how it was run: as §3
WI-38 [13] = test: Antiviral activity was measured against Rhino virus-1A in human diploid (WI-38) cells.; assay type: functional; how it was run: as §3
[14] = Antiviral activity was measured against vesicular stomatitis virus in rabbit kidney cells.; assay type: functional; conditions: Oryctolagus cuniculus; how it was run: as §2
Vero [15] = test: Antiviral activity was measured against Sindbis virus in african green monkey kidney (Vero B) cells.; assay type: functional; conditions: Chlorocebus sabaeus; how it was run: as §3
[16] = Antiviral activity was measured against Herpes simplex virus (HSV-1 KOS) in rabbit kidney cells.; assay type: functional; conditions: Oryctolagus cuniculus; how it was run: as §2
HeLa [17] = test: Antiviral activity was measured against vesicular stomatitis virus in HeLa cells.; assay type: functional; conditions: Homo sapiens; how it was run: as §2
Mus musculus [18] = test: Toxicity of compound against mice was determined at a concentration of 2000 mg/kg; assay type: organism-based; parameters: dose 2000 mg/kg; conditions: in vivo
How it was run: (§4)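 Swiss mice (20-24 g) received a single intraperitoneal dose of 100-2,000 mg/kg. Compound was suspended in distilled water containing 0.2 g Tween 80 and 0.2 g (carboxymethyl)cellulose per 100 mL. Mice were followed for 14 days for acute toxicity.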

Mus musculus [19] = test: Toxicity of compound against mice was determined at a concentration of 750 mg/kg; assay type: organism-based; parameters: dose 750 mg/kg; conditions: in vivo; how it was run: as §4
Mus musculus [20] = test: Toxicity of compound against mice was determined at a concentration of 100 mg/kg; assay type: organism-based; parameters: dose 100 mg/kg; conditions: in vivo; how it was run: as §4
Mus musculus [21] = test: Toxicity of compound against mice was determined at a concentration of 250 mg/kg; assay type: organism-based; parameters: dose 250 mg/kg; conditions: in vivo; how it was run: as §4
Mus musculus [22] = test: Efficacy expressed as number of surviving mice infected with herpetic encephalitis at dose of 0 mg/kg; assay type: functional
Mus musculus [23] = test: Toxicity of compound against mice was determined at a concentration of 1200 mg/kg; assay type: organism-based; parameters: dose 1200 mg/kg; conditions: in vivo; how it was run: as §4
[24] = Concentration required to reduce RNA synthesis in primary rabbit kidney cells using [3H-5]-Urd incorporation; assay type: functional; conditions: Oryctolagus cuniculus, read-out: ID50 (the source's name)
How it was run: (§5)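 Primary rabbit kidney cells with compounds in growth medium at 100, 10, or 1 μg/mL or less. Cell number and incorporation of [3H-methyl]dThd (DNA), [3H-5]Urd (RNA) or [3H2-4,5]leucine (protein) measured. ID50 taken as the dose giving 50% reduction in cell number or in DNA, RNA or protein synthesis.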

[25] = Concentration required to reduce DNA synthesis in primary rabbit kidney cells using [3H-Methyl]-dThd incorporation; assay type: functional; conditions: Oryctolagus cuniculus, read-out: ID50 (the source's name); how it was run: as §5
[26] = Dose required to reduce primary rabbit kidney cell growth; assay type: functional; conditions: Oryctolagus cuniculus, read-out: ID50 (the source's name); how it was run: as §5
[27] = Concentration required to reduce protein synthesis in primary rabbit kidney cells usingi [3H2-4,5]leucine incorporation; assay type: functional; conditions: Oryctolagus cuniculus, read-out: ID50 (the source's name); how it was run: as §5
[28] = Antiviral activity was measured against Vaccinia virus in rabbit kidney cells.; assay type: functional; conditions: Oryctolagus cuniculus; how it was run: as §2

SMILES	MCC [1]	MCC (Vero [3])	MCC (Vero [4])	MCC (HeLa [5])	MCC (Vero [6])	MCC (WI-38 [7])	MCC [8]	MCC (HeLa [9])	MCC (WI-38 [10])	MCC (Vero [11])	MCC (Vero [12])	MCC (WI-38 [13])	MCC (Vero [15])	MCC [16]	other results
Nc1nccc2c1ncn2[C@@H]1C[C@H](CO)[C@@H](O)[C@H]1O [3-DEAZAARISTEROMYCIN A]	> 400 µg/mL	≥ 400 µg/mL	> 400 µg/mL	≥ 400 µg/mL	0.2 µg/mL	> 400 µg/mL	> 400 µg/mL	> 400 µg/mL	> 400 µg/mL	0.7 µg/mL	2 µg/mL	> 400 µg/mL	> 400 µg/mL	> 400 µg/mL	MCC [2]: 2 µg/mL; MCC [14]: 0.7 µg/mL; MCC (HeLa [17]): 2 µg/mL
Nc1ncnc2c1ncn2C1O[C@H](CO)[C@H](O)[C@H]1O (stereo partly drawn)	> 400 µg/mL	> 400 µg/mL	> 400 µg/mL	> 400 µg/mL	> 400 µg/mL	> 40 µg/mL	> 400 µg/mL	> 400 µg/mL	> 400 µg/mL	> 400 µg/mL	> 400 µg/mL	> 400 µg/mL	> 400 µg/mL	> 400 µg/mL	–
Nc1ncnc2c1ncn2C[C@H](O)CO [(S)-DHPA]	> 400 µg/mL	> 400 µg/mL	> 400 µg/mL	> 400 µg/mL	> 400 µg/mL	> 400 µg/mL	> 400 µg/mL	> 400 µg/mL	> 400 µg/mL	100 µg/mL	100 µg/mL	150 µg/mL	> 400 µg/mL	> 400 µg/mL	MCC [2]: 20 µg/mL; MCC [14]: 20 µg/mL; MCC (HeLa [17]): 70 µg/mL
Nc1nc2c(ncn2COCCO)c(=O)[nH]1 [ACYCLOVIR]	–	–	–	–	–	–	–	–	–	–	–	–	–	–	No. of dead mice (Mus musculus [18]): 7; No. of dead mice (Mus musculus [19]): 1; No. of dead mice (Mus musculus [20]): 0; No. of dead mice (Mus musculus [21]): 0; Efficacy (Mus musculus [22]): 0 mg/kg; No. of dead mice (Mus musculus [23]): 7
Cc1cn([C@@H]2O[C@H](CO)[C@@H](O)[C@H]2O)c(=O)[nH]c1=O	> 400 µg/mL	> 400 µg/mL	> 400 µg/mL	> 400 µg/mL	> 400 µg/mL	> 400 µg/mL	> 400 µg/mL	> 400 µg/mL	> 400 µg/mL	> 400 µg/mL	> 400 µg/mL	> 400 µg/mL	> 400 µg/mL	> 400 µg/mL	–
Nc1nc2c(ncn2[C@@H]2O[C@H](CO)[C@H](O)[C@H]2O)c(=O)[nH]1	–	–	–	–	–	–	–	–	–	–	–	–	–	–	No. of dead mice (Mus musculus [19]): 8; No. of dead mice (Mus musculus [20]): 2; No. of dead mice (Mus musculus [21]): 5
Nc1ccn([C@@H]2O[C@H](CO)[C@@H](O)[C@@H]2O)c(=O)n1 [CYTARABINE]	–	–	–	–	–	–	–	–	–	–	–	–	–	–	IC50 [24]: 0.03 µg/mL (≈ 0.123 µM); IC50 [25]: 0.05 µg/mL (≈ 0.206 µM); IC50 [26]: 0.04 µg/mL (≈ 0.164 µM); IC50 [27]: > 200 µg/mL
O=c1ccn(C2O[C@H](CO)[C@H](O)[C@H]2O)c(=O)[nH]1 (stereo partly drawn)	> 400 µg/mL	> 400 µg/mL	> 400 µg/mL	> 400 µg/mL	> 400 µg/mL	> 400 µg/mL	300 µg/mL	> 400 µg/mL	> 400 µg/mL	> 400 µg/mL	> 400 µg/mL	> 400 µg/mL	> 400 µg/mL	300 µg/mL	MCC [28]: 150 µg/mL; MCC [14]: > 200 µg/mL
Nc1nc(O)c2c(n1)[nH]c[n+]2C1O[C@H](CO)[C@H](O)[C@H]1O (stereo partly drawn)	> 400 µg/mL	400 µg/mL	> 200 µg/mL	> 400 µg/mL	> 200 µg/mL	> 200 µg/mL	> 400 µg/mL	> 400 µg/mL	> 400 µg/mL	> 200 µg/mL	> 200 µg/mL	> 200 µg/mL	> 200 µg/mL	> 400 µg/mL	–
Nc1nc(S)c2ncn(C3O[C@H](CO)[C@H](O)[C@H]3O)c2n1 (stereo partly drawn)	> 400 µg/mL	≥ 200 µg/mL	> 200 µg/mL	≥ 200 µg/mL	> 200 µg/mL	> 200 µg/mL	> 400 µg/mL	> 200 µg/mL	≥ 400 µg/mL	> 200 µg/mL	> 200 µg/mL	> 200 µg/mL	> 200 µg/mL	> 400 µg/mL	–
NC(=O)c1ncn([C@H]2O[C@H](CO)[C@H](O)[C@H]2O)c1N	> 400 µg/mL	> 400 µg/mL	> 400 µg/mL	> 400 µg/mL	> 400 µg/mL	> 400 µg/mL	> 400 µg/mL	> 400 µg/mL	> 400 µg/mL	> 300 µg/mL	> 400 µg/mL	> 400 µg/mL	> 400 µg/mL	> 400 µg/mL	–
